# The source made the active and inactive calls. The calls are words filed in the database; no cut-off is given here. Non-standard residues stand in square brackets, D forms with d. Residues, ends and D or L forms follow the SMILES beside them. *: point of attachment. Pro(4R-Me) = C[C@H]1CN[C@H](C(=O)O)C1; Oleoyl = CCCCCCCC/C=C\CCCCCCCC(=O)*; hSer = N[C@@H](CCO)C(=O)O; Alaol = C[C@@H](CO)N*
# How the values were obtained:
# Nakaseomyces glabratus [1] = assay: Antifungal activity against Candida glabrata MY992 at 8 ug/ml after 24 hrs by resazurin test; assay type: functional, organism-based
# Candida albicans [2] = assay: Antifungal activity against Candida albicans MY1055 at 8 ug/ml after 24 hrs by resazurin test; assay type: functional, organism-based
# In short: (§1)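 Tested with and without sublethal caspofungin (0.015 μg/mL for A. fumigatus, 0.03 μg/mL for C. albicans) at 37 °C for 24 h. Resazurin 0.002% added 3–4 h before reading; fluorescence read at ex 570/em 615 nm. C. albicans was grown overnight in SDB, set to OD600 0.25 in RPMI-modified medium (pH 7.1) and diluted 1:10. Run in triplicate.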
# Aspergillus fumigatus [3] = assay: Potentiation of caspofungin-induced antifungal activity against Aspergillus fumigatus ATCC 46645 at 2 ug/ml after 24 hrs by checkerboard method relative to control; assay type: functional
# In short: (§2)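 Checkerboard of double dilutions: caspofungin at final 0.24–0.00018 μg/mL (columns) crossed with test compound at final 8–0.015 μg/mL (rows) in the central 80 wells of one plate. Caspofungin dose–response curves gave IC50 values at each compound level.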
# Candida albicans [4] = assay: Potentiation of caspofungin-induced antifungal activity against Candida albicans MY1055 at 1 ug/ml after 24 hrs by checkerboard method; assay type: functional, organism-based; in short: as §2
# Aspergillus fumigatus [5] = assay: Antifungal activity against Aspergillus fumigatus ATCC 46645 after 24 hrs by resazurin test in presence of caspofungin; assay type: functional; conditions: ATCC 46645, 24 h; in short: as §1
# Aspergillus fumigatus [6] = assay: Antifungal activity against Aspergillus fumigatus ATCC 46645 at 8 ug/ml after 24 hrs by resazurin test; assay type: functional, organism-based; in short: as §1
# Candida albicans [7] = assay: Antifungal activity against Candida albicans MY1055 after 24 hrs by resazurin test in presence of caspofungin; assay type: functional; conditions: MY1055, 24 h; in short: as §1
# Pichia kudriavzevii = assay: Antifungal activity against Candida krusei ATCC 6258 after 24 hrs by 2-fold serial dilution method; assay type: functional; conditions: ATCC 6258, 24 h
# In short: (§3)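 Cells were inoculated at 10^5 CFU/mL into 2-fold serial compound dilutions in growth medium and incubated at 37 °C. The MIC was recorded after 24 h as the lowest concentration inhibiting visible growth. Where given, the MIC80 is 80% inhibition, reported as prominent inhibition.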
# Candida parapsilosis = assay: Antifungal activity against Candida parapsilosis ATCC 22019 after 24 hrs by 2-fold serial dilution method; assay type: functional; conditions: ATCC 22019, 24 h; in short: as §3
# Clavispora lusitaniae = assay: Antifungal activity against Clavispora lusitaniae ATCC 34449 after 24 hrs by 2-fold serial dilution method; assay type: functional; conditions: ATCC 34449, 24 h; in short: as §3
# Aspergillus fumigatus [8] = assay: Antifungal activity against Aspergillus fumigatus MF5668 after 48 hrs by 2-fold serial dilution method; assay type: functional; conditions: MF5668, 48 h
# In short: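 Broth microdilution MIC test: the inoculum was 10^5 CFU/mL, with a 2-fold serial dilution of compound in growth medium at 37 °C. The MIC was read after 48 h incubation as the lowest concentration inhibiting visible growth. Where given, the MIC80 is 80% inhibition, reported as prominent inhibition.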
# Candida albicans [9] = assay: Antifungal activity against Candida albicans MY1055 after 24 hrs by 2-fold serial dilution method; assay type: functional; conditions: MY1055, 24 h; in short: as §3
# Candida tropicalis = assay: Antifungal activity against Candida tropicalis ATCC 750 after 24 hrs by 2-fold serial dilution method; assay type: functional; conditions: ATCC 750, 24 h; in short: as §3
# Nakaseomyces glabratus [10] = assay: Antifungal activity against Candida glabrata ATCC 90030 after 24 hrs by 2-fold serial dilution method; assay type: functional; conditions: ATCC 90030, 24 h; in short: as §3
# Candida albicans [11] = assay: Antifungal activity against Candida albicans MY1055 after 24 hrs by 2-fold serial dilution method in presence of 50% mouse serum; assay type: functional; conditions: MY1055, 24 h
# Aspergillus fumigatus [12] = assay: Antifungal activity against Aspergillus fumigatus ATCC 46645 assessed as growth inhibition after 24 hrs by checkerboard method; assay type: functional, organism-based; conditions: ATCC 46645, 24 h; in short: as §2
SMILES,Activity (Nakaseomyces glabratus [1]),Activity (Candida albicans [2]),fold change (FC) (Aspergillus fumigatus [3]),Activity (Candida albicans [4]),MIC (Aspergillus fumigatus [5]) [µg/mL],Activity (Aspergillus fumigatus [6]),MIC (Candida albicans [7]) [µg/mL],MIC (Pichia kudriavzevii) [µg/mL],MIC (Candida parapsilosis) [µg/mL],MIC (Clavispora lusitaniae) [µg/mL],MIC (Aspergillus fumigatus [8]) [µg/mL],MIC80 (Aspergillus fumigatus [8]) [µg/mL],MIC (Candida albicans [9]) [µg/mL],MIC (Candida tropicalis) [µg/mL],MIC (Nakaseomyces glabratus [10]) [µg/mL],MIC (Candida albicans [11]) [µg/mL],IC50 (Aspergillus fumigatus [12]) [nM]
CCCCCCCCCCCC(=O)N[C@@H](CCC(N)=O)C(=O)N[C@@H]1C(=O)NCCC(=O)N[C@H](Cc2c[nH]c3ccccc23)C(=O)N[C@@H](CO)C(=O)N[C@H](Cc2ccccc2)C(=O)O[C@@H]1C,inactive,inactive,5.3,Active,4,inactive,2,,,,,,,,,,
CCCCCCCC/C=C\CCCCCCCC(=O)N[C@H](C(=O)N1C[C@H](C)C[C@H]1C(=O)N[C@H](C(=O)N[C@@H](CCOC(C)=O)C(=O)N[C@@H](C)C=O)C(C)C)[C@@H](C)O (Oleoyl-T[Pro(4R-Me)]V[hSer](Ac)A-aldehyde),,,,,,,,4,2,2,> 32,8,2,0.5,2,> 32,
CCCCCCCC/C=C\CCCCCCCC(=O)N[C@H](C(=O)N1C[C@H](C)C[C@H]1C(=O)N[C@H](C(=O)N[C@@H](CCO)C(=O)N[C@@H](C)CO)C(C)C)[C@@H](C)O (Oleoyl-T[Pro(4R-Me)]V[hSer]-Alaol),,,,,,,,> 32,> 32,> 32,,,> 32,> 32,> 32,,
CCCCCCCC/C=C\CCCCCCCC(=O)N[C@H](C(=O)N1C[C@H](C)C[C@H]1C(=O)N[C@H](C(=O)N[C@@H](CCO)C(=O)N[C@@H](C)C=O)C(C)C)[C@@H](C)O (Oleoyl-T[Pro(4R-Me)]V[hSer]A-aldehyde),,,,,,,,2,2,2,> 32,8,2,0.5,2,> 32,
CC[C@H](C)C[C@H](C)CCCCCCCCC(=O)N[C@H]1C[C@@H](O)[C@@H](NCCN)NC(=O)[C@@H]2[C@@H](O)CCN2C(=O)[C@H]([C@H](O)CCN)NC(=O)[C@H]([C@H](O)[C@@H](O)c2ccc(O)cc2)NC(=O)[C@@H]2C[C@@H](O)CN2C(=O)[C@H]([C@@H](C)O)NC1=O [CASPOFUNGIN],,,,,,,,,,,,,,,,,33

# From ChEMBL document CHEMBL3576779, “Cyclic colisporifungin and linear cavinafungins, antifungal lipopeptides isolated from Colispora cavincola” (J Nat Prod, 2015)
